Test results reported in ChEMBL document CHEMBL4732196, “Structural optimization towards promising β-methyl-4-acrylamido quinoline derivatives as PI3K/mTOR dual inhibitors for anti-cancer therapy: The in vitro and in vivo biological evaluation” (Eur J Med Chem, 2021).
Activity calls are given as the source filed them. The rule behind the calls is not given here.

Assays:
[1] = molecular target: Serine/threonine-protein kinase mTOR (Homo sapiens, UniProt P42345); assay: Inhibition of recombinant human N-terminal FLAG-tagged mTOR (1362 to end amino acids) using ULight-4E-BP1 as substrate incubated for 1 hr by LANCE Ultra assay
[2] = AUC(0 to infinity) in Sprague-Dawley rat at 5 mg/kg, po; type: ADME, organism-based; design: time infinity, route oral, dose 5 mg/kg; conditions: in vivo
Method in brief: (§1)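 Male Sprague-Dawley rats (n = 3) given a single oral gavage of 5 mg/kg as a homogeneous opaque suspension in 0.5% methylcellulose; plasma concentration-time curves used to derive mean PK parameters.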

[3] = molecular target: Cyclin-dependent kinase 11B (Homo sapiens) (UniProt P21127); assay: Inhibition of human partial length CDC2L1 (P353 to G692 residues) expressed in bacterial system assessed as residual activity at 10 uM by kinome scan method relative to control
Method in brief: (§2)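 KINOMEscan binding assay, test compound at 10 μM against a 52-kinase panel. % Ctrl = (compound signal − positive control signal)/(negative control signal − positive control signal) × 100, with DMSO as negative control (100%) and a positive control (0%).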

[4] = molecular target: Cyclin-dependent kinase-like 1 (Homo sapiens) (UniProt Q00532); assay: Inhibition of human partial length CDKL1 (M1 to I358 residues) expressed in bacterial system assessed as residual activity at 10 uM by kinome scan method relative to control; method in brief: as §2
[5] = MRT(0 to t) in Sprague-Dawley rat at 5 mg/kg, po; type: ADME, organism-based; conditions: in vivo
Method in brief: (§3)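 Male Sprague-Dawley rats (n = 3) received a single 5 mg/kg oral gavage dose formulated as a suspension in 0.5% methylcellulose. Plasma concentration-time curves were recorded and mean PK parameters derived.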

[6] = MRT(0 to infinity) in Sprague-Dawley rat at 5 mg/kg, po; type: ADME, organism-based; conditions: in vivo; method in brief: as §3
[7] = molecular target: Mitogen-activated protein kinase kinase kinase 4 (Homo sapiens) (UniProt Q9Y6R4); assay: Inhibition of human partial length MAP3K4 (G1319 to E1608 residues) expressed in bacterial expression system assessed as residual activity at 10 uM by kinome scan method relative to control; method in brief: as §2
[8] = molecular target: Serine/threonine-protein kinase Nek10 (Homo sapiens) (UniProt Q6ZWH5); assay: Inhibition of human partial length NEK10 (L488 to R809 residues) expressed in mammalian expression system assessed as residual activity at 10 uM by kinome scan method relative to control; method in brief: as §2
U-87 MG [9] = assay: Antitumour activity against human U87MG cells xenografted in ICR nude mouse assessed as tumour growth inhibition at 60 mg/kg, po every other day for 24 days relative to control; type: functional, organism-based; conditions: U-87MG ATCC, time 24.0 day
Method in brief: (§4)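 Male ICR nude mice inoculated subcutaneously with 5 × 10⁶ U87MG cells. Once tumours reached about 200 mm³, mice were randomised and dosed by oral gavage every other day for 24 days. Tumour volume (length × width² × 0.5) and body weight recorded every 4 days. Inhibition = 100 × {1 − [(final − initial volume) treated]/[(final − initial volume) vehicle]}.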

U-87 MG [10] = assay: Antitumour activity against human U87MG cells xenografted in ICR nude mouse assessed as tumour growth inhibition at 30 mg/kg, po every other day for 24 days relative to control; type: functional, U-87MG ATCC; conditions: 576 h, time 24 day, read-out: TGI; method in brief: as §4
[11] = molecular target: Cyclin-G-associated kinase (Homo sapiens) (UniProt O14976); assay: Inhibition of human partial length GAK (G13 to Y338 residues) expressed in bacterial expression system assessed as residual activity at 10 uM by kinome scan method relative to control; method in brief: as §2
[12] = molecular target: Interleukin-1 receptor-associated kinase 3 (Homo sapiens) (UniProt Q9Y616); assay: Inhibition of human partial length IRAK3 (V147 to E596 residues) expressed in bacterial expression system assessed as residual activity at 10 uM by kinome scan method relative to control; method in brief: as §2
[13] = molecular target: Serine/threonine-protein kinase/endoribonuclease IRE1 (Homo sapiens) (UniProt O75460); assay: Inhibition of human partial length ERN1 (S551 to E852 residues) expressed in mammalian expression system assessed as residual activity at 10 uM by kinome scan method relative to control; method in brief: as §2
[14] = molecular target: Phosphatidylinositol 4,5-bisphosphate 3-kinase catalytic subunit gamma isoform (Homo sapiens, UniProt P48736); assay: Inhibition of recombinant human full-length His-tagged PI3Kgamma expressed in baculovirus expression system using PIP2 as substrate measured after 1 hr by ADP-glo assay
[15] = molecular target: Dual specificity mitogen-activated protein kinase kinase 5 (Homo sapiens) (UniProt Q13163); assay: Inhibition of human partial length MEK5 (L98 to P448 residues) expressed in mammalian expression system assessed as residual activity at 10 uM by kinome scan method relative to control; method in brief: as §2
[16] = molecular target: Serine/threonine-protein kinase PRP4 homolog (Homo sapiens) (UniProt Q13523); assay: Inhibition of human partial length PRP4 (D657 to I1007 residues) expressed in bacterial expression system assessed as residual activity at 10 uM by kinome scan method relative to control
Method in brief: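 KINOMEscan competitive binding screen at 10 μM test compound against a 52-kinase panel. Output is % Ctrl = (test signal − positive control signal)/(negative control signal − positive control signal) × 100. DMSO is the negative control (100%) and the positive control is set to 0%.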

[17] = molecular target: Phosphatidylinositol 4-phosphate 5-kinase type-1 alpha (Homo sapiens) (UniProt Q99755); assay: Inhibition of human full length PIP5K1A (M1 to H562 residues) expressed in bacterial expression system assessed as residual activity at 10 uM by kinome scan method relative to control; method in brief: as §2
[18] = molecular target: Activin receptor type-2B (Homo sapiens) (UniProt Q13705); assay: Inhibition of human partial length ACVR2B (H169 to D504 residues) expressed in bacterial system assessed as residual activity at 10 uM by kinome scan method relative to control; method in brief: as §2
[19] = molecular target: Mitogen-activated protein kinase kinase kinase 13 (Homo sapiens) (UniProt O43283); assay: Inhibition of human full length LZK (M1 to W966 residues) expressed in bacterial expression system assessed as residual activity at 10 uM by kinome scan method relative to control; method in brief: as §2
[20] = molecular target: Serine/threonine-protein kinase 32A (Homo sapiens) (UniProt Q8WU08); assay: Inhibition of human full length YANK1 (M1 to L396 residues) expressed in mammalian expression system assessed as residual activity at 10 uM by kinome scan method relative to control; method in brief: as §2
[21] = molecular target: Serine/threonine-protein kinase TNNI3K (Homo sapiens) (UniProt Q59H18); assay: Inhibition of human full length TNNI3K (M1 to S835 residues) expressed in bacterial expression system assessed as residual activity at 10 uM by kinome scan method relative to control; method in brief: as §2
[22] = molecular target: Ephrin type-B receptor 6 (Homo sapiens) (UniProt O15197); assay: Inhibition of human partial length EPHB6 (Q634 to P948 residues) expressed in mammalian expression system assessed as residual activity at 10 uM by kinome scan method relative to control; method in brief: as §2
[23] = Half life in Sprague-Dawley rat at 5 mg/kg, po; type: ADME, organism-based; conditions: in vivo; method in brief: as §1
[24] = Cmax in Sprague-Dawley rat at 5 mg/kg, po; type: ADME, organism-based; design: route oral, dose 5 mg/kg; conditions: in vivo; method in brief: as §1

Serine/threonine-protein kinase PRP4 homolog (Homo sapiens), sequence (Q13523 whole entry, the tested form may be a part): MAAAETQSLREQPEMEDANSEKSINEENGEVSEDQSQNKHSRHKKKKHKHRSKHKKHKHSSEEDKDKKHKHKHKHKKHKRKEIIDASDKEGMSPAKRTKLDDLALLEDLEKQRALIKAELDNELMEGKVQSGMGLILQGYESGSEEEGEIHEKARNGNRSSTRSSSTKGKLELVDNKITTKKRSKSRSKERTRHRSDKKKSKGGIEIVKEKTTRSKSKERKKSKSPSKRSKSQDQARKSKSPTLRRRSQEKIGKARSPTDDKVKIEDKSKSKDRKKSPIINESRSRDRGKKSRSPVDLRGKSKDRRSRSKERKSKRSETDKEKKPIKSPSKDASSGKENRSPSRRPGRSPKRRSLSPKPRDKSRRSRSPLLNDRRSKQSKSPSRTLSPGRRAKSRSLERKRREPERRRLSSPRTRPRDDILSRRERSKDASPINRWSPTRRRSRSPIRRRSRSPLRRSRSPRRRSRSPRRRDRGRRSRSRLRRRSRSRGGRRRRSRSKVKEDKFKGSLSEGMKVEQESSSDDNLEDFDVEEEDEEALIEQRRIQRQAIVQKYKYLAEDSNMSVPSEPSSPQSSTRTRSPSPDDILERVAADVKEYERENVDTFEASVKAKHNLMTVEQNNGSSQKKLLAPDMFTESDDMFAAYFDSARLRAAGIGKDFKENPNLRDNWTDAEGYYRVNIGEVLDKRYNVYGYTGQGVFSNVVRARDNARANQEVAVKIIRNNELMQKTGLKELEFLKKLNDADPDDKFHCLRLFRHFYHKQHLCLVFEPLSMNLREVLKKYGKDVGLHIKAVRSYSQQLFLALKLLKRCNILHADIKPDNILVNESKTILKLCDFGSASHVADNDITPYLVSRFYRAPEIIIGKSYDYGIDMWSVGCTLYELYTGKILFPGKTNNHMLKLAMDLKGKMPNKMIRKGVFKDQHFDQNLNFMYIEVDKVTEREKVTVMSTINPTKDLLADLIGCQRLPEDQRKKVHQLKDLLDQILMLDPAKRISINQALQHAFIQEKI
Ephrin type-B receptor 6 (Homo sapiens), sequence (O15197 whole entry, the tested form may be a part): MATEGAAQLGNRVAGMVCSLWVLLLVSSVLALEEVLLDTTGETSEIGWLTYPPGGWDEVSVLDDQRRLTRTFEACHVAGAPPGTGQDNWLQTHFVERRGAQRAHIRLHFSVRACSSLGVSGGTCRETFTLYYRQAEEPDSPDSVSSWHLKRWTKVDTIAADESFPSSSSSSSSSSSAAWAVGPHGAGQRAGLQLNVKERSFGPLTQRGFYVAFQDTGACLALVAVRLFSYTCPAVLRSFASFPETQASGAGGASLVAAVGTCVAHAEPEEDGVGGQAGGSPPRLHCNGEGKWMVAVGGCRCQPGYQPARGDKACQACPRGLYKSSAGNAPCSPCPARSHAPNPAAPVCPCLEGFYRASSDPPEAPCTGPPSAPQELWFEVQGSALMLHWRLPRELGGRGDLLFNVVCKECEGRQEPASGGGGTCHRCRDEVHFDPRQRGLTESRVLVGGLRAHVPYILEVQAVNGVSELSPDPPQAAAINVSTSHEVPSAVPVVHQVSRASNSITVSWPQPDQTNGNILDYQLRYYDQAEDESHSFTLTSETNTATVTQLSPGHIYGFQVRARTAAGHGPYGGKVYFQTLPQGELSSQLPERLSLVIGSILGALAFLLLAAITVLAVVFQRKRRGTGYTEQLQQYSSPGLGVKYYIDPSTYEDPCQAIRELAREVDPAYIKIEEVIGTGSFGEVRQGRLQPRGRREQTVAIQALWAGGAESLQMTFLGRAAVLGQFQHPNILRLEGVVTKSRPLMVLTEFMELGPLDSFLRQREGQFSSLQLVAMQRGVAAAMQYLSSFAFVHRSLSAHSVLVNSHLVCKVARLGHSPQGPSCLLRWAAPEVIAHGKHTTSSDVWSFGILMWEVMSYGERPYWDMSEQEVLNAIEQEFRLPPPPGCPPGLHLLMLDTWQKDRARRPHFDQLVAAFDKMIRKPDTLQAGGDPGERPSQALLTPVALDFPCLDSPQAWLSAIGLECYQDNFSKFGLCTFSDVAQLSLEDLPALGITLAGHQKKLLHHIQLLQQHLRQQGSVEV
Serine/threonine-protein kinase 32A (Homo sapiens), sequence (Q8WU08 whole entry, the tested form may be a part): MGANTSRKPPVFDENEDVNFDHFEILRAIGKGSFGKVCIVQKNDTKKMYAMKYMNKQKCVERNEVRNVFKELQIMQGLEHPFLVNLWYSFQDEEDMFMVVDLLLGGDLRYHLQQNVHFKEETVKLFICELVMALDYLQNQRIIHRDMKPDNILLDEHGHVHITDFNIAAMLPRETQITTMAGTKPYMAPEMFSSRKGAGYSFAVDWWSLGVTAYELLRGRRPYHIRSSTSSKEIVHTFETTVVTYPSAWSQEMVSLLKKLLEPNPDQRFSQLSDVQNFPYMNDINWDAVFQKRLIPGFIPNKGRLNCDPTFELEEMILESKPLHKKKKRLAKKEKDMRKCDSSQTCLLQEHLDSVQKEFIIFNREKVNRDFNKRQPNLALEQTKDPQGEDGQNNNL
Serine/threonine-protein kinase Nek10 (Homo sapiens), sequence (Q6ZWH5 whole entry, the tested form may be a part): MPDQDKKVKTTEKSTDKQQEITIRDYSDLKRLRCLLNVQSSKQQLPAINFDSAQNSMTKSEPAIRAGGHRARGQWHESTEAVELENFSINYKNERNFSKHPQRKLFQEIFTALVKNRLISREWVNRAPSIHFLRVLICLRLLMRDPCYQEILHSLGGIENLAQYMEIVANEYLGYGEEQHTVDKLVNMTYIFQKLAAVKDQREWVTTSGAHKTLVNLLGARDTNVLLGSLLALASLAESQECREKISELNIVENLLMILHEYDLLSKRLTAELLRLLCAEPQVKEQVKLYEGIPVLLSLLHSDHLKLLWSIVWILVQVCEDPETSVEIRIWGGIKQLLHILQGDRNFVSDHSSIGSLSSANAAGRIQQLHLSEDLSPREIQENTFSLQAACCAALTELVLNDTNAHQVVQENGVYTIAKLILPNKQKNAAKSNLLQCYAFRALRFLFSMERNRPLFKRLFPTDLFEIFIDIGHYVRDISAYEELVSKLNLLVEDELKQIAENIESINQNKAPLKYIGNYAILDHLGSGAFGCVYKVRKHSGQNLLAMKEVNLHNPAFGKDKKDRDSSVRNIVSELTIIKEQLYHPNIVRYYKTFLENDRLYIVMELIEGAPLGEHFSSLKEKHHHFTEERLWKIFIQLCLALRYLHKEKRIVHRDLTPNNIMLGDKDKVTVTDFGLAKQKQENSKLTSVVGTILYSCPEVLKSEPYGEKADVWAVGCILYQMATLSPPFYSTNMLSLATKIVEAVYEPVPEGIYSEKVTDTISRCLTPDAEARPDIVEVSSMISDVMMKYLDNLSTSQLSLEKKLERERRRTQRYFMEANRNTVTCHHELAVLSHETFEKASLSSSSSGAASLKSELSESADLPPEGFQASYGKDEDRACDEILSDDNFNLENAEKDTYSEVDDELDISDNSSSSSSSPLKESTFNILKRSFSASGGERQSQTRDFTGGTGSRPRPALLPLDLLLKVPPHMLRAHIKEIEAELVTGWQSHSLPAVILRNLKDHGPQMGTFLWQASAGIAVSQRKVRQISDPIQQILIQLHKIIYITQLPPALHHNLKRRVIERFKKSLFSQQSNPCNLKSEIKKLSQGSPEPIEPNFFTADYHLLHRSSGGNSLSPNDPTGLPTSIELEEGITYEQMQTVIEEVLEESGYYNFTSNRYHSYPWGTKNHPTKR
Phosphatidylinositol 4,5-bisphosphate 3-kinase catalytic subunit gamma isoform, sequence (P48736 whole entry, the tested form may be a part, canonical isoform): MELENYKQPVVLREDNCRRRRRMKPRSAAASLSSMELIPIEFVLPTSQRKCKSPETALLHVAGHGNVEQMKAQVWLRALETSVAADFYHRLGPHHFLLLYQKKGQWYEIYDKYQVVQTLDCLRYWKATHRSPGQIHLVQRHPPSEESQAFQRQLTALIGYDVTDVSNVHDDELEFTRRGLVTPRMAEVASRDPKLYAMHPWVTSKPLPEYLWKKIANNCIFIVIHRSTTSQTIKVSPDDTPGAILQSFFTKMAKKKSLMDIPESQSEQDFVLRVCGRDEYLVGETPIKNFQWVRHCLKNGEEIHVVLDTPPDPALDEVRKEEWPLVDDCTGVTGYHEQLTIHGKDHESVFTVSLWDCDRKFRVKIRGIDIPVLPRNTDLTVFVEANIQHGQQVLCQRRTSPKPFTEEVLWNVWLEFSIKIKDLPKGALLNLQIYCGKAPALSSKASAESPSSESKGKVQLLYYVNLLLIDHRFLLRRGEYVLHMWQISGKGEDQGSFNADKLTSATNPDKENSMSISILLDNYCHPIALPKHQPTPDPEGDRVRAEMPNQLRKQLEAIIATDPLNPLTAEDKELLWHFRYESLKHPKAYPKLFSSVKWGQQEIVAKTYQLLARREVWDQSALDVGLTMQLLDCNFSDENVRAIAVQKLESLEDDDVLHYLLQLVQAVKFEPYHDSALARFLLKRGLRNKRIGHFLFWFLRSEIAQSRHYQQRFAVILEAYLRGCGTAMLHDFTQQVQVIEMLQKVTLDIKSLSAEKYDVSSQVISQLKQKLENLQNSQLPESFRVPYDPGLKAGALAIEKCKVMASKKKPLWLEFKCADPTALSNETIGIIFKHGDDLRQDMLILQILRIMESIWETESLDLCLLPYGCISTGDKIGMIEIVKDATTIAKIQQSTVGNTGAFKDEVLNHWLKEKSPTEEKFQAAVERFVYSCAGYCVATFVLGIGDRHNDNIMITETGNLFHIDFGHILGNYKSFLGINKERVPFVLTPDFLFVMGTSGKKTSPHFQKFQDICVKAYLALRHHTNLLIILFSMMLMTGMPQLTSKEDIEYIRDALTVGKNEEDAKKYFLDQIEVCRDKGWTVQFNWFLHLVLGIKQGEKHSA
Cyclin-dependent kinase-like 1 (Homo sapiens), sequence (Q00532 whole entry, the tested form may be a part): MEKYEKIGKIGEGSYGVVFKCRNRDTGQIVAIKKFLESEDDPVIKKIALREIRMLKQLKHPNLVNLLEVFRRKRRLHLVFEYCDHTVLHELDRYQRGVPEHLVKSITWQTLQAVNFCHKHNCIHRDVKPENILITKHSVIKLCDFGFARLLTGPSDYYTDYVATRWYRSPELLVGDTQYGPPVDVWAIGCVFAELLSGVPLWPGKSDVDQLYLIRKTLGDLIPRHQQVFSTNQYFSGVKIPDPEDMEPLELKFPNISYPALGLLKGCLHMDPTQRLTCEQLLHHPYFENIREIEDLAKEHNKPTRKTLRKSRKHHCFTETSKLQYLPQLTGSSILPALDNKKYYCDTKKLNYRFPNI

`COc1ncc(-c2ccc3nccc(/C(C)=C/C(=O)N4CCN(C)CC4)c3c2)cc1NS(=O)(=O)c1ccc(F)cc1F` showed an IC50 [1] of 5 nM, an AUC(0-inf) [2] of 1450 ng·h/mL and an Activity [3] of 93%. For the same molecule, the Activity [4] was 82%, the MRT last [5] was 1.9 h and the MRT inf [6] was 2.57 h. The Activity [7] was 92%, the Activity [8] was 61% and the TGI (U-87 MG [9]) was “Active”. It also gave an inhibition in vivo at 30 mg/kg (U-87 MG [10]) of 93.5%, an Activity [11] of 22% and an Activity [12] of 24%. For the same molecule, the Activity [13] was 54%, the IC50 [14] was 1.3 nM and the Activity [15] was 63%. The Activity [16] was 100%, the Activity [17] was 45% and the Activity [18] was 100%. It also gave an Activity [19] of 53%, an Activity [20] of 84% and an Activity [21] of 87%. The Activity [22] was 11%, the half-life [23] was 1.85 h and the Cmax [24] was 903 ng/mL.
